Screens (PubChem BioAssay)
TRPC4 act – activators of mouse TRPC4 channel, primary screen, Fluo4 calcium, HEK293 TRPC4beta/mu-opioid cells. Short transient receptor potential channel 4 (Mus musculus), Q9QUQ5. Fluo4 calcium fluorescence; stronger effect = higher value. B-score at 10 µM. hit rate 0.49% among 310,000. AID 2237, 2010;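 active means B-score above 5 SD of library B-scores, and initial fluorescence ratio not above library mean plus 5 SD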;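 further: positive B-score marks a calcium rise read as TRPC4 activation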
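Material: TRPC4beta and mu-opioid receptor HEK293 stable cells | Incubation: 45 min room-temperature Fluo4 loading, 110 s read | Detection: Kinetic Fluo4 calcium fluorescence | Measure: Integrated baseline-normalised fluorescence ratio, converted to per-well B score | Benchmarks: Low control buffer alone, high control maximal DAMGO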
TRPC6 inhibitor – mouse TRPC6 channel inhibitors, primary screen, cell-based, HEK293, membrane potential dye; Short transient receptor potential channel 6 (Mus musculus), Q61143; ACh-evoked depolarization; stronger effect = lower value; B-score at 10 µM; hit rate 1.1% among 310,000;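 active means B-score under library mean minus 3 SD, initial fluorescence not abnormally high, positive integrated signal ratio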;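 further: B-score derived from integrated fluorescence ratio over the kinetic read; more negative B-score means stronger inhibition of depolarization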
Target sequence (Q61143 whole entry, looked up): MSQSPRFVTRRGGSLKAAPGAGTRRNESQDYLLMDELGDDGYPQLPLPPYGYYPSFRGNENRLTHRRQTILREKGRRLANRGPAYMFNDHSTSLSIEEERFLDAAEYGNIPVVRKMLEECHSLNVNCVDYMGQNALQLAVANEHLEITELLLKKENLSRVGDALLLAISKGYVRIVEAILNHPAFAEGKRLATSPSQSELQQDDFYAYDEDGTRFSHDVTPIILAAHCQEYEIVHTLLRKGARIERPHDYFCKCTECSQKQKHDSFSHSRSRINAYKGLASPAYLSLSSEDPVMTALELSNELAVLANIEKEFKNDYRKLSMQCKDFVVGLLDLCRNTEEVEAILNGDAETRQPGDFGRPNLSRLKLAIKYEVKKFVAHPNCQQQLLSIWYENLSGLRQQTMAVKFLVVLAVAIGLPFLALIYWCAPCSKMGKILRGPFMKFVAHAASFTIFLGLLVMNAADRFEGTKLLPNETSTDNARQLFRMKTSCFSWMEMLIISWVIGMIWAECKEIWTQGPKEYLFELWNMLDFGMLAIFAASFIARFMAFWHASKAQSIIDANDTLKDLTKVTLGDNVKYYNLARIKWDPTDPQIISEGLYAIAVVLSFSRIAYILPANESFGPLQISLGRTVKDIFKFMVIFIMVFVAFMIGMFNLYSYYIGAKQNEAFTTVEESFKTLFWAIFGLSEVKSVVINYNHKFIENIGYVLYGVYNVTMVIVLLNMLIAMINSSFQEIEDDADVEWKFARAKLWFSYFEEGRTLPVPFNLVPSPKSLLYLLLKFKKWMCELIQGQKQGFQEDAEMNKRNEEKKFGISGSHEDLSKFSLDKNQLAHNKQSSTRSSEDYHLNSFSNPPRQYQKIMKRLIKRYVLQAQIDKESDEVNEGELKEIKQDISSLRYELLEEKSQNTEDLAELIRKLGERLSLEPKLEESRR
TRPC4 PAM – positive allosteric modulators of TRPC4, primary screen, cell-based, mouse TRPC4beta, HEK293 mu-opioid, Fluo-4 calcium | Short transient receptor potential channel 4 (Mus musculus), Q9QUQ5 | DAMGO EC20, Fluo-4 Ca2+ flux; stronger effect = higher value | B-score at 10 µM | hit rate 0.42% among 310,000 | AID 2227, 2009;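 active means B-score of calcium response area above 5 SD of library B-scores, with initial fluorescence ratio within 5 SD of library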
Kir21 inh – inhibitors of mouse Kir2.1 inward-rectifier potassium channel. Inward rectifier potassium channel 2 (Mus musculus), P35561. HEK293-Kir2.1, FluxOR thallium flux fluorescence; stronger effect = lower value. B-score at 10 µM. hit rate 0.85% among 310,000;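 active means fluorescence ratio B-score at or below minus 3 SD of library scores, with starting-brightness B-score within 2 SD, cut at about -4.2 in these data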;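 further: channel flux triggered by added potassium and thallium sulfate stimulus; B-score of peak minus minimum fluorescence over baseline after thallium stimulus; more negative B-score means stronger Kir2.1 block with less thallium influx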
TRPC6 act – mouse TRPC6 channel activators, primary screen, cell-based, HEK293, membrane potential dye; Short transient receptor potential channel 6 (Mus musculus), Q61143; HEK293-TRPC6 membrane potential dye fluorescence; stronger effect = higher value; B-score at 10 µM; hit rate 0.13% among 310,000; AID 2550, 2010;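 active means B-score of the integrated fluorescence ratio above library mean plus 3 SD, and starting fluorescence ratio within library mean plus 5 SD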;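 further: higher score means more depolarization so channel activation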
TRPC4 block – inhibitors of mouse TRPC4 channel, primary screen, Fluo4 calcium, HEK293 TRPC4beta/mu-opioid cells | B-score at 10 µM | Short transient receptor potential channel 4 (Mus musculus), Q9QUQ5 | DAMGO-evoked Fluo4 calcium flux; stronger effect = lower value | hit rate 0.39% among 300,000;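 active means B-score over 3 SD under the library average, no early fluorescence shift, positive overall ratio signal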
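test system = HEK293 cells with stable TRPC4beta plus mu-opioid receptor expression | detection = Fluo4 Ca2+ flux fluorescence | read-out = integrated fluorescence ratio relative to baseline, converted to per-well B score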
Numbers stand for hits; . = inactive. Shown are actives, neighbours in structure and some others; about 2.9% of the full set was active somewhere.

SMILES | TRPC4 act | TRPC6 inhibitor | TRPC4 PAM | Kir21 inh | TRPC6 act | TRPC4 block
C=CCn1cnc2scc(-c3ccc(CC)cc3)c2c1=O | . | . | . | . | . | -6
O=C(Cn1nnc(-c2ccc3c(c2)OCO3)n1)NCc1ccccc1 | . | . | . | . | . | .
Cc1cc(C)n(C(=O)c2c([N+](=O)[O-])c(C)nn2C)n1 | . | . | . | . | . | .
CCOC(=O)C1(Cc2cccc(F)c2)CCN(Cc2cnc(C)s2)CC1 | 66 | . | . | . | . | .
C=CCn1c(SCC(N)=O)nc2sc3c(c2c1=O)CCC3 | . | . | . | . | . | .
COc1ccc(-c2c[n+]3c(n2-c2ccccc2)SCC3)cc1OC | . | . | . | . | . | .
COC(=O)c1sc(N2C(=O)C(O)=C(C(=O)c3ccc(C)o3)C2c2ccc(F)cc2)nc1C (configuration not stated) | . | . | . | . | . | .
O=C(CN1CCN(Cc2ccc(Cl)cc2)C1=O)NCCCN1CCOCC1 | . | . | . | . | . | .
CC(C)(C)OC(=O)NCCc1nnc(SCc2c(Cl)cccc2Cl)o1 | . | . | . | . | . | .
COC(=O)c1cccc(CSc2nnc(-c3ccco3)n2-c2ccccc2)c1 | . | . | . | -6.8 | . | .
COc1ccccc1-n1c(-c2ccccc2)c[nH]c1=S | . | . | . | . | . | .
CC(C)(C)C1CC=C2C(C#N)=C(N)C(C#N)(C#N)C(c3cccs3)C2C1 (configuration not stated) | . | . | . | . | . | .
CC1(C)C2CCC1(C)C(NCC(O)COc1ccc(C#N)cc1)C2 (configuration not stated) | . | . | . | . | . | .
CC1Cc2ccccc2N1C(=O)CNc1cccc(S(=O)(=O)N2CCCC2)c1 (configuration not stated) | . | . | . | . | . | .
CCOc1ccc(-n2c(-c3ccc(OC)cc3)c[n+]3c2CCCCC3)cc1 | . | . | . | . | . | .
C=CCc1cc(OC)ccc1OCCOCCN1CCc2ccccc2C1 | . | . | . | -12 | . | .
CCN(CC)S(=O)(=O)N1CCC(C(=O)NCc2ccc(C)cc2)CC1 | . | . | . | . | . | .
COc1ccc(CNCCC(c2ccc(OC)cc2)c2ccccc2OC)cc1 (configuration not stated) | . | . | . | -11 | . | .
CN(C)C(=S)c1ccc(N(C)C)cc1 | . | . | . | . | . | .
O=C(NCCO)c1ccccc1O | . | . | . | . | . | .
CCOC(=O)c1c(C)nc2ccccc2c1-c1ccccc1 | . | . | . | -5.9 | . | .
CN(C)CCCN(C(=O)c1ccc(S(=O)(=O)N2CCc3ccccc3C2)cc1)c1nc2c(F)cc(F)cc2s1 | 58 | . | . | . | . | .
CN(Cc1ccccc1)C(=O)C1CCCN(Cc2ccc(Cl)cc2)C1 (configuration not stated) | . | . | . | -4.2 | . | .
CCN1CCN(CCNC(=O)c2ccc(/C=C3/Sc4ccccc4N(Cc4ccccc4C)C3=O)cc2)CC1 | . | . | . | -5.57 | . | .
COc1ccc(CCNC(=O)CSc2ccsc2[N+](=O)[O-])cc1OC | . | . | . | -4.49 | . | .
SMILES | TRPC4 act | TRPC6 inhibitor | TRPC4 PAM | Kir21 inh | TRPC6 act | TRPC4 block
CCc1cccc(C)c1NC(=S)NCC(c1cccnc1)N(C)C (configuration not stated) | 91 | . | . | . | . | .
CC1=CC(C)(C)n2c(O)c(N=N)c3cc(C)cc1c32 | . | . | . | -8.7 | . | .
Cc1[nH]n(-c2ncc(-c3ccccc3)s2)c(=O)c1C(c1ccc(Br)cc1)C(C#N)C#N (configuration not stated) | . | . | . | -5.63 | . | .
CC(C)(C)OC(=O)NCCCCCNC(=O)c1[nH]cnc1C(=O)N[C@@H](Cc1ccccc1)C(=O)OCc1ccccc1 | . | . | . | . | . | .
O=C1CNC(=S)N1C1CCCCCC1 | . | . | . | -5.6 | . | .
COc1cc2c(C)nc3c(c(C)nn3-c3ccccc3)c2cc1OC | . | . | . | . | . | .
COc1ccc(CCNC(=O)c2cn(C)c3ccc(S(=O)(=O)N4CCOCC4)cc3c2=O)cc1OC | . | . | . | . | . | .
COc1ccc(C(=O)CN2CCN(CCN3C(=O)c4cccc5cccc(c45)C3=O)CC2)cc1 | . | . | 15 | . | . | .
Cc1ccc(-n2ncc(Cl)c2C(=O)NCc2ccccc2)cc1 | . | . | . | . | . | .
NC(=O)NC(=O)COC(=O)c1ccc(Cl)c(S(=O)(=O)N(Cc2ccccc2)c2ccc(Cl)cc2)c1 | . | . | . | . | . | .
Cc1ccc2nc(Cl)c3cc(C(=O)N(CCN(C)C)Cc4ccco4)sc3c2c1 | 54 | . | . | -4.46 | . | .
O=C1CC(c2ccccc2)Cc2nc(NC3CC3)ncc21 (configuration not stated) | . | . | . | . | . | .
CC1CCC(C(C)C)C(OC(=O)COC(=O)c2ccc(=O)[nH]c2)C1 (configuration not stated) | . | . | . | . | . | .
COc1ccc2nc(NNC(=O)COc3ccccc3)sc2c1 | . | . | . | . | . | .
COc1cccc(NC(=O)C2CCN(S(=O)(=O)c3ccc4c(c3)CC(C)N4C(C)=O)CC2)c1 (configuration not stated) | . | . | . | . | . | .
CCOC(=O)C1(Cc2ccccc2C)CCCN(Cc2ccc(NC(C)=O)cc2)C1 (configuration not stated) | . | . | . | . | . | -9
O=C(CSc1nnc(-c2ccncc2)n1Cc1ccco1)OC1CCCCC1 | . | . | . | . | . | .
COC(=O)c1ccccc1OCCCN(C)C | . | . | 11 | . | . | .
COc1ccc(CCNC(=O)COc2ccc(N(C)S(=O)(=O)c3ccc(C)cc3)cc2)cc1 | . | . | . | . | . | .
Cn1c(N)c(C(=O)COC(=O)CNS(=O)(=O)c2ccc(Cl)c(Cl)c2)c(=O)n(C)c1=O | . | . | . | . | . | -6
O=S(=O)(c1cccc(C(F)(F)F)c1)N1CCN(C(=S)NCc2ccco2)CC1 | . | . | . | . | . | .
Cc1[nH]c2c(ccc3ccccc32)c1C1C(CCN)C1(C)C (configuration not stated) | 70 | . | . | . | . | .
Cc1ccc(C(=O)C2CCN(CC(=O)Nc3ccccc3C)CC2)cc1 | . | . | . | . | . | .
CN(C)CCSc1nc(-c2ccccc2)nc2c1CCCC2 | 68 | . | 20 | . | . | .
CCCC1NC(=S)N(C2CCCCC2)C1=O (configuration not stated) | . | . | . | . | . | .
c1ccc(C2(CN3CCNC[C@H]3Cc3cccc4ccccc34)CC2)cc1 | 84 | . | . | . | . | .
